# In ChEMBL document CHEMBL1153702, “Synthesis and cytotoxic activity of 2-methylimidazo[1,2-a]pyridine- and quinoline-substituted 2-aminopyrimidine derivatives” (Eur J Med Chem, 2010):
# The source made the active and inactive calls. No cut-off for these calls is given here.
# Tests used:
# [1] = test system: K562; assay: Cytotoxicity against human K562 cells at 50 uM after 48 hrs by SRB assay; type: functional; settings: for inhibition at 50 µM: K562, 48 h
# In short: (§1)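 Cells in RPMI-1640 with 10% FCS at 37 °C, 5% CO2; 5–10 × 10^3 cells/well seeded 24 h, then exposed 48 h to 50 μM compound (DMSO stock; 5-fluorouracil at same concentration as positive control). TCA-fixed at 4 °C 1 h, stained with 0.4% SRB, dye solubilized in 10 mM Tris base, OD 515 nm; % growth inhibition, mean of three experiments in triplicate.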
# [2] = test system: SK-LU-1; assay: Cytotoxicity against human SK-LU-1 cells after 48 hrs by SRB assay; type: functional, cell-based; settings: SK-LU-1, 48 h
# In short: (§2)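 SRB protein-staining assay: 5–10 × 10^3 cells/well in RPMI-1640/10% FCS, allowed 24 h to attach, then 48 h with compound dissolved from DMSO stock; TCA fixation, 0.4% SRB staining, Tris-solubilized dye read at 515 nm. IC50 from dose-response curve by non-linear regression; mean ± SD of three independent experiments.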
# [3] = test system: MCF7; assay: Cytotoxicity against human MCF7 cells after 48 hrs by SRB assay; type: functional, cell-based; settings: MCF7, 48 h; in short: as §2
# [4] = test system: HCT-15; assay: Cytotoxicity against human HCT15 cells at 50 uM after 48 hrs by SRB assay; type: functional; settings: for inhibition at 50 µM: HCT-15, 48 h; in short: as §1
# [5] = test system: U-251; assay: Cytotoxicity against human U251 cells at 50 uM after 48 hrs by SRB assay; type: functional; settings: U-251, 48 h; in short: as §1
# [6] = test system: SK-LU-1; assay: Cytotoxicity against human SK-LU-1 cells at 50 uM after 48 hrs by SRB assay; type: functional; settings: SK-LU-1, 48 h; in short: as §1
# [7] = test system: MCF7; assay: Cytotoxicity against human MCF7 cells at 50 uM after 48 hrs by SRB assay; type: functional; settings: MCF7, 48 h; in short: as §1
# [8] = test system: PC-3; assay: Cytotoxicity against human PC3 cells at 50 uM after 48 hrs by SRB assay; type: functional; settings: PC-3, 48 h; in short: as §1
# [9] = test system: SK-LU-1; assay: Cell cycle arrest in human SK-LU-1 cells assessed as accumulation at G1 phase after 24 hrs by flow cytometry; type: functional
# [10] = test system: MCF7; assay: Cell cycle arrest in human MCF7 cells assessed as accumulation at S phase after 24 hrs by flow cytometry; type: functional
# [11] = test system: SK-LU-1; assay: Induction of apoptosis in human SK-LU-1 cells assessed as apoptotic cells after 48 hrs using annexin-V-FITC/propidium iodide staining by flow cytometry; type: functional, cell-based
# In short: (§3)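 2.5 × 10^5 cells per well attached 24 h, then treated 48 h with compound or DMSO vehicle at the highest concentration used. Adherent plus floating cells washed in PBS, resuspended in annexin-binding buffer, stained with annexin V-FITC and propidium iodide 10 min in the dark at room temperature; 10,000 events analysed by flow cytometry, quadrants scoring apoptotic versus late apoptotic/necrotic cells.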
# [12] = test system: MCF7; assay: Cell cycle arrest in human MCF7 cells assessed as accumulation at G2/M phase after 24 hrs by flow cytometry; type: functional
# [13] = test system: SK-LU-1; assay: Cell cycle arrest in human SK-LU-1 cells assessed as accumulation at G2/M phase after 24 hrs by flow cytometry; type: functional
# [14] = test system: SK-LU-1; assay: Cell cycle arrest in human SK-LU-1 cells assessed as accumulation at S phase after 24 hrs by flow cytometry; type: functional
# [15] = target: Cyclin-dependent kinase 1/cyclin B1 (Homo sapiens) (UniProt P06493+P14635); settings: at 7 µM
# Chain of Cyclin-dependent kinase 1/cyclin B1 (Homo sapiens) (P06493 whole entry, looked up): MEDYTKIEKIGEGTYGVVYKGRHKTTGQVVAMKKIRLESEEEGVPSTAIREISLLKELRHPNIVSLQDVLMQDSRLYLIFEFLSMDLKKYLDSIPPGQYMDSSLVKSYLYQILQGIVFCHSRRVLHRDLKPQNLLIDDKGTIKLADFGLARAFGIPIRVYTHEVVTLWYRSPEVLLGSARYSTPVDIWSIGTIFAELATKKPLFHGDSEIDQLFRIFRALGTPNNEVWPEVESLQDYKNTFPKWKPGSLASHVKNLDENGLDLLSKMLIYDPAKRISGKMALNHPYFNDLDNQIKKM
# Chain of Cyclin-dependent kinase 1/cyclin B1 (Homo sapiens) (P14635 whole entry, looked up): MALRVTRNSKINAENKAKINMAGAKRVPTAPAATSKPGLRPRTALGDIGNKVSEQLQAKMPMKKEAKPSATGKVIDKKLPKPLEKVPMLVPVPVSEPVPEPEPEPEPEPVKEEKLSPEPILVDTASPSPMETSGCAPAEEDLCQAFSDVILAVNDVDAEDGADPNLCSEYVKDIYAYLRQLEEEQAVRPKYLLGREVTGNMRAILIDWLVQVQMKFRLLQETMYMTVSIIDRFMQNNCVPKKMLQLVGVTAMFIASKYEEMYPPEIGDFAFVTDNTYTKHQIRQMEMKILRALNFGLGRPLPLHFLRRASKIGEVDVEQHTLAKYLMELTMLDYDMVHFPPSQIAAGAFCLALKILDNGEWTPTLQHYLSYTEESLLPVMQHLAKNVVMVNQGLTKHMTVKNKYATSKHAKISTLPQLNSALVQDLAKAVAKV
# [16] = test system: SK-LU-1; assay: Induction of apoptosis in human SK-LU-1 cells assessed as necrotic cells after 48 hrs using annexin-V-FITC/propidium iodide staining by flow cytometry; type: functional, cell-based; in short: as §3
# [17] = test system: MCF7; assay: Cell cycle arrest in human MCF7 cells assessed as accumulation at G1 phase after 24 hrs by flow cytometry; type: functional
Compound,inhibition at 50 µM [1],IC50 [2],IC50 [3],inhibition at 50 µM [4],inhibition at 50 µM [5],inhibition at 50 µM [6],inhibition at 50 µM [7],inhibition at 50 µM [8],Activity [9],Activity [10],Activity [11],Activity [12],Activity [13],Activity [14],inhibition [15],Activity [16],Activity [17],inhibition [4],inhibition [1]
FC(F)(F)c1ccc(Nc2nccc(-c3c(C(F)(F)F)nc4ccccn34)n2)cc1,94.2%,745 nM,290 nM,94.4%,100%,95%,100%,92%,,,,,,,,,,,
Cc1ccc(Nc2nccc(-c3ccnc4ccccc34)n2)cc1,50.9%,1400 nM,600 nM,100%,100%,100%,100%,100%,8.1%,15.1%,Active,64.7%,74%,22%,75%,inactive,18.7%,,
O=c1[nH]cc(F)c(=O)[nH]1 [FLUOROURACIL],73.7%,,,71.3%,64.2%,70.5%,65.1%,45.4%,,,,,,,,,,,
Cc1ccc(Nc2nccc(-c3c(C)nc4ccccn34)n2)cc1,89.4%,19.7 nM,59 nM,95.2%,100%,100%,88.5%,94.2%,4.7%,25.3%,Active,14.7%,77.5%,20.9%,59%,inactive,60.8%,,
Cc1nc2ccccn2c1-c1ccnc(Nc2ccc(C=O)s2)n1,88.1%,1540 nM,4270 nM,85.4%,57.8%,100%,75.9%,49.5%,42.5%,15.7%,Active,22.2%,48%,13.9%,52%,inactive,54.5%,,
Cc1nc2ccccn2c1-c1ccnc(Nc2ccc(C(F)(F)F)cc2)n1,84.8%,34 nM,66 nM,88.6%,85.6%,100%,83.4%,64.5%,,,,,,,60%,,,,
Nc1nccc(-c2ccnc3ccccc23)n1,9.4%,> 50000 nM,40200 nM,,100%,78.2%,100%,77.4%,,,,,,,,,,inactive,
Cc1ccc(Nc2nccc(-c3cnc4ccccc4c3)n2)cc1,,,50000 nM,30.3%,87.7%,46.3%,100%,59.5%,,,,,,,73%,,,,inactive
Nc1nccc(-c2cnc3ccccc3c2)n1,,> 50000 nM,> 50000 nM,,38.5%,59.3%,100%,31.9%,,,,,,,,,,inactive,inactive
Nc1nccc(-c2c(C(F)(F)F)nc3ccccn23)n1,56.3%,56500 nM,53700 nM,,92.2%,71%,100%,74%,,,,,,,,,,,
FC(F)(F)c1ccc(Nc2nccc(-c3ccnc4ccccc34)n2)cc1,,1720 nM,1650 nM,100%,91.8%,100%,100%,87.3%,,,,,,,,,,,inactive
FC(F)(F)c1ccc(Nc2nccc(-c3cnc4ccccc4c3)n2)cc1,,,> 50000 nM,24%,49.8%,35.4%,80.9%,22.9%,,,,,,,,,,,inactive
Cc1ccc(Nc2nccc(-c3c(C(F)(F)F)nc4ccccn34)n2)cc1,100%,175 nM,44 nM,100%,100%,100%,100%,100%,,,Active,,,,,inactive,,,
Cn1cnc2c(NCc3ccccc3)nc(NCCO)nc21 [OLOMOUCINE],,,,,,,,,44.2%,15.1%,,23.2%,31.8%,19.7%,,,60.6%,,
